Diaphorase inh: diaphorase inhibitors and chemical oxidizers, primary screen, counter-screen for diaphorase-coupled primary assays, biochemical, uHTS, resorufin fluorescence; diaphorase resazurin-to-resorufin fluorescence, NADH, 16 min; bacterial (C. kluyveri) enzyme, not human; inhibition, % at 20 µM; hit rate 0.69% among 190,000; AID 1217, 2008;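 active = primary screen inhibition at 20 µM above a set limit, cut at about 50% in these data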;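 also: plate controls were DMSO with full reaction for no effect and wells lacking NADH for full effect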
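Assay system – diaphorase enzyme from Clostridium kluyveri · Amount – diaphorase 0.14 U/mL (working solution) · Times – reaction incubation of 16 min at room temperature · Controls – No-NADH positive control and DMSO neutral control · Signal – resorufin fluorescence 544/590 nm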
G6PDH counter: L. mesenteroides G6PDH inhibitors, counter-screen for G6PDH-coupled screening assays, biochemical, Leuconostoc mesenteroides enzyme; glucose-6-phosphate dehydrogenase [Leuconostoc mesenteroides]; Purified L. mesenteroides G6PDH, diaphorase/resazurin coupled fluorescence, 45 min; inhibition, % at 5 µM; hit rate 0.12% among 200,000; in the data active = inhibition above about 50%
UBC9 SUMO inh: inhibitors of in vitro SUMOylation cascade, primary screen, biochemical, HTRF, uHTS. SUMO-conjugating enzyme UBC9 (Homo sapiens), P63279. HTRF SUMOylation assay, SAE1/SAE2 + UBC9. inhibition, % at 35 µM. hit rate 0.36% among 290,000. AID 2006, 2009; in the data active = inhibition above about 50%, passing the limit was not always enough
p97 ATPase inh: inhibitors of human p97 ATPase, primary screen, biochemical; recombinant p97 ATPase, Kinase-Glo ATP luminescence, 3 h; inhibition, % at 8 µM; hit rate 0.42% among 220,000; in the data active = inhibition above about 15%;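 also: 0% = DMSO vehicle and 100% = wells lacking enzyme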
Target sequence (P55072 whole entry, looked up): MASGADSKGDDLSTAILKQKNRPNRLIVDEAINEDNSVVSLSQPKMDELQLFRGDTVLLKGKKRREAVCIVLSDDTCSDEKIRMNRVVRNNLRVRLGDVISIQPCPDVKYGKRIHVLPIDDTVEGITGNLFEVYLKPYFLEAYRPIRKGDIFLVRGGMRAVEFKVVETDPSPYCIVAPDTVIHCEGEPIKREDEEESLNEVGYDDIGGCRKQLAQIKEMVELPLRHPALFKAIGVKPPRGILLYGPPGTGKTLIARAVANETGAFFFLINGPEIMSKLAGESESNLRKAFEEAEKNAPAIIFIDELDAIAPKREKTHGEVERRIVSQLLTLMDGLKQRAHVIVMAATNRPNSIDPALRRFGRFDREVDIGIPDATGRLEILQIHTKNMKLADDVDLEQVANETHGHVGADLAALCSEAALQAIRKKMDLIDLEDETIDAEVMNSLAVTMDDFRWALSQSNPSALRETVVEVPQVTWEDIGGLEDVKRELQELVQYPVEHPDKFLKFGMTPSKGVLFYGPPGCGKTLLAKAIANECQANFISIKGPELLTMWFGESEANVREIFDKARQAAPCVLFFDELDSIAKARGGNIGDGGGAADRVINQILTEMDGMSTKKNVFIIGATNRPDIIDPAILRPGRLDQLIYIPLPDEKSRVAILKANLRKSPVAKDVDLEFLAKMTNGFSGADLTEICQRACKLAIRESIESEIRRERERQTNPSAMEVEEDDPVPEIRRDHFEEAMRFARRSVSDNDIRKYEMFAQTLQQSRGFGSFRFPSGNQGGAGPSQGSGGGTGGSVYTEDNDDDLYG
HKDC1 inhibitor: HKDC1 hexokinase inhibitors, primary screen, biochemical, fluorescence, uHTS; hit rate 0.16% among 340,000; inhibition, % at 20 µM; Q2TB90; recombinant HKDC1, G6PDH/diaphorase resazurin coupled fluorescence;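 active = inhibition above about 35% when tested at 20 µM, limit read from the data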;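 also: plate controls were DMSO wells with enzyme for no effect and DMSO wells lacking enzyme for full effect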
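Test system: recombinant HKDC1 (HK5) hexokinase enzyme, produced in-house; Amount: enzyme 5 µg/mL final; Buffer or medium: Tris pH 8.0 buffer with MgCl2, Tween-20, BSA, BME; Reagent: glucose and ATP substrates; Doses: 20 µM test compound, 1% DMSO; Incubation: 90 min reaction incubation at room temperature, dark; Detection: resorufin fluorescence at 613 nm.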
Numbers without * were called inactive; ? = inconclusive; nt = no result given. Hits are enriched below; roughly 0.95% of the tested compounds scored in any of these assays.

SMILES | Diaphorase inh | G6PDH counter | UBC9 SUMO inh | p97 ATPase inh | HKDC1 inhibitor
CC(C)(C)OC(=O)N1CCC(C(=O)Nc2cccc(C(=O)N3CCOCC3)c2)CC1 | nt | nt | nt | nt | -7
CSC(=NCc1cccnc1)NS(=O)(=O)c1cccs1 | 74* | 2 | 4 | 2 | 2
CCOC(=O)c1c(OCC)[nH]c2c1cc(O)c1ccccc12 | 74* | 8 | -12 | 0 | 27
O=C(CSc1n[nH]c(=O)n1-c1cccnc1)Nc1ccccc1 | nt | nt | -9 | nt | 2
CCC(=O)c1ccccc1OCCCN1CCC(Cc2ccccc2)CC1 | nt | nt | 13 | nt | -6
O=C(Oc1c(CN2CCOCC2)cc(Cl)c2cccnc12)c1ccccc1F | 50* | 43 | -8 | 5 | 11
CC1OC2(C)OC(=N)C1(C#N)C(C#N)(C#N)C2c1ccccc1 (centres undefined) | 11 | -6 | 11 | -1 | -2
COc1cc(CN2CCN(Cc3ccc([N+](=O)[O-])cc3)CC2)c([N+](=O)[O-])cc1OC | 30 | 12 | 6 | 3 | -7
COc1cc(NC(=S)Nc2cccnc2)cc(OC)c1 | 22 | -4 | 72* | -3 | -10
CC(CN1CCOCC1)OC(=O)c1ccc(Br)cc1 (centres undefined) | 34 | 57* | -3 | 3 | 2
CC(=O)c1ccc(NC(=O)c2ccc(C)c(Br)c2)cc1 | 94* | 8 | 16 | 2 | 17
CNc1ccc(Br)cc(C(=O)/C=C/c2cccc(OC)c2)c1=O | 50* | 24 | 32 | 8 | 26
CC1CN(S(=O)(=O)c2csc(C(=O)Nc3ccccc3)c2)CC(C)O1 (centres undefined) | nt | nt | 1 | nt | -7
COc1ccc(Cl)cc1NC(=O)CN(C)C(=O)Cn1cnnn1 | nt | nt | nt | nt | -6
CCNc1ccc(Br)cc(C(=O)/C=C/c2ccc(Cl)cc2)c1=O | 47 | 20 | 19 | 8 | 12
COc1cccc(CN(CC2CCCO2)S(=O)(=O)c2ccc(S(=O)(=O)N(C)C)cc2)c1 (centres undefined) | 22 | 11 | 17 | 15* | -10
CC1=C(C#N)c2nc(N)c(C#N)c(C)c2/C1=C\c1ccc(-c2ccccc2C(=O)O)o1 | 62* | -5 | 40 | 9 | 17
CC(C)(C)C1=CC(=O)C(=O)C(C(C)(C)C)=C1 | 73* | 29 | 1 | -2 | 14
CC1(c2nnc(-c3ccncc3)o2)CC(c2ccccc2)=NO1 (centres undefined) | nt | nt | nt | nt | 0
Cc1cc(=O)[nH]c(Nc2cccc(C(F)(F)F)c2)n1 | -6 | 5 | 7 | 7 | -2
O=C(NNC(=O)c1cc(O)c(O)c(O)c1)NC1CCCCC1 | 50* | 15 | -1 | 4 | -9
Cc1ccc(CNC(=O)C(c2ccccc2)c2ccccc2)cc1 | nt | nt | -1 | nt | -2
CCCn1nc([N+](=O)[O-])c(C(C#N)c2nc3ccccc3o2)c(Cl)c1=O (centres undefined) | 23 | -5 | 19 | 2 | 0
CCCCC(=O)NC(c1ccc(Cl)cc1Cl)c1ccc2cccnc2c1O (centres undefined) | nt | nt | -46 | nt | -26
CC(Oc1ccc(Br)cc1)c1nc2c3ccccc3nc(=S)n2[nH]1 (centres undefined) | 85* | 4 | -3 | 3 | -24
SMILES | Diaphorase inh | G6PDH counter | UBC9 SUMO inh | p97 ATPase inh | HKDC1 inhibitor
CCOc1ccccc1/C=C/C(=O)NCC(=O)N1CCC(N(C)C2CCCCC2C)CC1 (centres undefined) | nt | nt | nt | nt | -5
Cc1ccc2c(c1)/C(=C/c1ccc(F)cc1)C(=O)N2 | nt | nt | -15 | nt | 23
CN1C(=O)c2cccc3c(S(=O)(=O)Nc4ccccc4F)ccc1c23 | nt | nt | 7 | nt | 4
COc1ccc(C(=O)Nc2nccs2)cc1[N+](=O)[O-] | 5 | -2 | -7 | 5 | -5
COc1ccc(CCn2c(N)c(C(=O)NCc3ccco3)c3nc4ccccc4nc32)cc1OC | 16 | 17 | 100 | 4 | 18
CCOC(=O)NC1(Nc2cccc(Cl)c2)Oc2ccccc2O1 | 55* | 11 | 2 | 7 | 5
Clc1cccc(Cl)c1C1Nc2cccc3cccc(c23)N1 | nt | nt | 56* | nt | 15
COc1cc(C(=O)NCC(c2cccs2)N2CCOCC2)cc(Br)c1OCc1ccccc1 (centres undefined) | nt | nt | nt | nt | -2
Cn1cccc1/C=C1\SC(=Nc2ccccc2)NC1=O | nt | nt | 13 | 6 | 7
Cc1ccccc1OCC(=O)NCC(c1cccs1)N1CCOCC1 (centres undefined) | nt | nt | nt | nt | -4
Nc1ccc2c(c1)C(=O)C(=O)c1ccccc1-2 | 28 | 58* | ? | 31* | 2
O=C(O)CCc1nc(-c2ccccc2)c(-c2ccccc2)o1 | 80* | 1 | 4 | 5 | nt
COc1ccc(C2=NN(c3ccccc3)C(c3cn(CCC(=O)O)nc3-c3ccccc3)C2)cc1 (centres undefined) | 19 | -6 | 40 | -5 | -4
CCn1c(C)c(C(C)=O)c(N2CCCC2)nc1=S | 57* | -6 | -17 | 4 | 2
CCC(NC(=O)Cc1c(C)c2c(cc(C)c3c(C)c(C)oc32)oc1=O)C(=O)O (centres undefined) | nt | nt | 54* | nt | 4
Cc1cc2cc(CCNC(=O)C(=O)c3c[nH]c4ccccc34)c(=O)[nH]c2cc1C | 70* | 1 | -4 | 6 | 27
Cc1cc2cc(CCNC(=O)c3ccc(C)c([N+](=O)[O-])c3)c(=O)[nH]c2cc1C | 72* | 19 | 1 | -9 | 29
Cc1nnc(N=c2ssnc2Cl)o1 | nt | nt | nt | nt | -88
Cn1c(C(=O)Nc2ccc3c(c2)OCCO3)cc2c(=O)n(C)c3ccccc3c21 | 54* | -6 | -18 | 2 | 10
CCOc1ccc(-c2csc(/C(C#N)=C\c3ccc(O)c([N+](=O)[O-])c3)n2)cc1 | 87* | 12 | 40 | 2 | -8
COc1ccc(S(=O)(=O)C(C#N)c2nc3ccccc3nc2N2CCCCC2)cc1 (centres undefined) | 1 | 5 | 92 | -1 | 3
COCc1cc(CN2CCCC(C(=O)Nc3cccc(-n4cnnn4)c3)C2)ccc1OC (centres undefined) | nt | nt | 3 | nt | nt
Cc1ccc(CCN2CCN=C2Nc2ccccc2)cc1 | nt | nt | nt | nt | -5
O=C(c1ccc(S(=O)(=O)N2CCC(c3nc4ccccc4[nH]3)CC2)cc1)N1CCOCC1 | 64* | -2 | -6 | 2 | 3
CCOC(=O)c1ccc(N(CC(=O)NC2CCCCC2)C(=O)CNC(=O)c2ccco2)cc1 | nt | nt | 4 | nt | -3
Cc1ccc(C(=O)Nc2ncccc2O)o1 | nt | nt | nt | nt | -4
COc1ccc(-c2c(=O)n(OCc3ccccn3)c3ccccc3[n+]2[O-])cc1OC | 20 | 3 | 15 | -4 | 27
O=C(O)CN1C(=O)/C(=C\c2cc(Br)ccc2OCc2ccc([N+](=O)[O-])cc2)SC1=S | nt | nt | 51* | nt | 25
